According to ChEMBL document CHEMBL3244108, “Potential antitumor agents. Some sulfur-substituted derivatives of alpha- and beta-2'-deoxythioguanosine” (J Med Chem, 1977):

Experiments:
[1] = system: P388; experiment: Antitumor activity in mouse P388 cells allografted in mouse assessed as increase in survival time at optimal dose administered qd on days 1 to 9 of challenge relative to control; type: functional
Method in brief: (§1)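 Mouse leukemia survival test run under standard National Cancer Institute protocols. T/C = (treated-animal average survival time / control-animal average survival time) × 100%. Optimum dose is expressed as mg/kg/dose. T/C data were duplicated in separate experiments except where a footnote states that confirmation was not run.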

[2] = species: Mus musculus; experiment: Acute toxicity in mouse; type: organism-based; conditions: in vivo
[3] = system: L1210; experiment: Inhibition of RNA synthesis in mouse L1210 cells assessed as inhibition of tritiated uridine incorporation into nucleic acids; type: functional; conditions: read-out: ED50 (the source's name)
Method in brief: (§2)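 Cultured L1210 cells were labeled with tritiated thymidine (DNA) or tritiated uridine (RNA), and label incorporation into the isolated nucleic acids was measured. The ED50 is the drug concentration that inhibits this incorporation by 50%. Other details are referenced to earlier work.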

[4] = system: L1210; experiment: Antitumor activity in mouse L1210 cells allografted in mouse assessed as increase in survival time at optimal dose administered qd on days 1 to 5 of challenge relative to control; type: functional; method in brief: as §1
[5] = system: L1210; experiment: Inhibition of DNA synthesis in mouse L1210 cells assessed as inhibition of tritiated thymidine incorporation into nucleic acids; type: functional; conditions: read-out: ED50 (the source's name); method in brief: as §2
[6] = system: L1210; experiment: Antitumor activity in mouse L1210 cells allografted in mouse assessed as increase in survival time at optimal dose administered qd on days 1 to 16 of challenge relative to control; type: functional; method in brief: as §1
[7] = system: L1210; experiment: Antitumor activity in mouse L1210 cells allografted in mouse assessed as increase in survival time at optimal dose administered as single dose relative to control; type: functional; method in brief: as §1
[8] = system: L1210; experiment: Antitumor activity in mouse L1210 cells allografted in mouse assessed as increase in survival time at 400 mg/kg administered as single dose relative to control; type: functional; method in brief: as §1
[9] = system: L1210; experiment: Antitumor activity in mouse L1210 cells allografted in mouse assessed as increase in survival time at optimal dose administered qd on days 1 to 9 of challenge relative to control; type: functional; method in brief: as §1

SMILES	T/C [1]	Activity [2]	EC50 [3]	T/C [4]	EC50 [5]	T/C [6]	T/C [7]	T/C [8]	T/C [9]
Cn1cnc([N+](=O)[O-])c1Sc1nc(N)nc2c1ncn2[C@H]1C[C@H](O)[C@@H](CO)O1	161%	Non-toxic	11 µM	173%	25 µM	–	–	–	–
CSc1nc(N)nc2c1ncn2[C@H]1C[C@H](O)[C@@H](CO)O1	–	Non-toxic	24 µM	128%	27 µM	–	–	–	–
Nc1nc2c(ncn2[C@@H]2C[C@H](O)[C@@H](CO)O2)c(=S)[nH]1	168%	–	> 100 µM	161%	> 100 µM	174%	–	–	–
Nc1nc(SCc2ccccc2)c2ncn([C@H]3C[C@H](O)[C@@H](CO)O3)c2n1	–	Non-toxic	–	–	–	–	172%	157%	–
Nc1nc(SCc2ccccc2)c2ncn([C@@H]3C[C@H](O)[C@@H](CO)O3)c2n1	–	Non-toxic	–	144%	–	–	–	–	–
CSc1nc(N)nc2c1ncn2[C@@H]1C[C@H](O)[C@@H](CO)O1	<125%	Non-toxic	> 100 µM	<125%	> 100 µM	–	–	–	–
C=CCSc1nc(N)nc2c1ncn2[C@H]1C[C@H](O)[C@@H](CO)O1	181%	Non-toxic	3 µM	179%	5.5 µM	–	–	–	–
C=CCSc1nc(N)nc2c1ncn2[C@@H]1C[C@H](O)[C@@H](CO)O1	<125%	Non-toxic	> 100 µM	<125%	> 100 µM	–	–	–	–
Cc1cccc(CSc2nc(N)nc3c2ncn3[C@H]2C[C@H](O)[C@@H](CO)O2)n1	<125%	Non-toxic	31 µM	153%	64 µM	–	–	–	–
Cc1cccc(CSc2nc(N)nc3c2ncn3[C@@H]2C[C@H](O)[C@@H](CO)O2)n1	<125%	Non-toxic	72 µM	<125%	79 µM	–	–	–	–
Cn1cnc([N+](=O)[O-])c1Sc1nc(N)nc2c1ncn2[C@@H]1C[C@H](O)[C@@H](CO)O1	<125%	Non-toxic	> 100 µM	137%	> 100 µM	–	–	–	–
CC(=O)OC[C@H]1O[C@@H](n2cnc3c(=S)[nH]c(N)nc32)C[C@@H]1OC(C)=O	174%	–	–	156%	–	–	–	–	–
CC(=O)OC[C@H]1O[C@H](n2cnc3c(=S)[nH]c(N)nc32)C[C@@H]1OC(C)=O	–	–	–	<125%	–	–	–	–	–
CSc1nc(NC(C)=O)nc2c1ncn2[C@H]1C[C@H](O)[C@@H](CO)O1	–	Non-toxic	–	<125%	–	–	–	–	–
Nc1nc2c(ncn2[C@H]2C[C@H](O)[C@@H](CO)O2)c(=S)[nH]1 [ATEGANOSINE]	138%	–	50 µM	219%	> 100 µM	–	–	–	208%
